# Measured values from ChEMBL document CHEMBL2029233, “Des-acyl ghrelin fragments and analogues promote survival of pancreatic β-cells and human pancreatic islets and prevent diabetes in streptozotocin-treated rats” (2012).
# Activity calls are given as the source filed them. The rule behind the calls is not given here. Peptide text beside a SMILES is read from it.
# How the values were obtained:
# [1] = system: HIT-T15; assay: Cytoprotective activity in hamster HIT-T15 cells assessed as inhibition of IFN-gamma/TNFalpha/IL1beta-induced cell death at 10 to 100 nM after 24 hrs by MTT assay relative to control; type: functional, cell-based; conditions: Mesocricetus auratus
# In short: (§1)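 HIT-T15 cells (5×10^3/well) serum-starved 24 h, then 24 h serum-free with IFN-γ 100 ng/mL, TNF-α 200 ng/mL, IL-1β 10 ng/mL plus peptide (1–100 nM). MTT 1 mg/mL ~1 h, formazan dissolved in DMSO, A570. Reported as percent of cytokine control. Mean ± SE of ≥3 experiments in quadruplicate.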
# [2] = system: HIT-T15; assay: Cytoprotective activity in hamster HIT-T15 cells assessed as inhibition of serum starvation-induced cell death at 1 to 100 nM after 24 hrs by MTT assay relative to control; type: functional, cell-based; conditions: Mesocricetus auratus
# In short: (§2)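 Viability by MTT in HIT-T15 cells seeded at 5×10^3/well, serum-starved 24 h, then 24 h more in serum-free medium with peptide (1–100 nM). MTT 1 mg/mL ~1 h, DMSO solubilization, absorbance 570 nm. Expressed as percent of serum-free control. Mean ± SE, ≥3 experiments in quadruplicate.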
# [3] = system: HIT-T15; assay: Cytoprotective activity in hamster HIT-T15 cells assessed as inhibition of IFN-gamma/TNFalpha/IL1beta-induced cell death at 1 to 100 nM after 24 hrs by MTT assay relative to control; type: functional, cell-based; conditions: Mesocricetus auratus; in short: as §1
# [4] = system: Pancreatic islet; assay: Cytoprotective activity in human pancreatic islet cells assessed as inhibition of serum starvation-induced cell death at 10 nM after 24 hrs by MTT assay relative to control; type: functional
# In short: (§3)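 Human donor islets (purity >70%, 25/well) serum-starved 24 h, then 24 h serum-free with peptide (1–100 nM), alone or with IFN-γ 100 ng/mL, TNF-α 200 ng/mL, IL-1β 10 ng/mL. MTT 1 mg/mL ~1 h, DMSO, A570. Percent of serum-free or cytokine control. ≥3 experiments in quadruplicate.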
# [5] = system: Pancreatic islet; assay: Cytoprotective activity in human pancreatic islet cells assessed as inhibition of IFN-gamma/TNFalpha/IL1beta-induced cell death at 1 nM after 24 hrs by MTT assay relative to control; type: functional; in short: as §3
# [6] = system: Pancreatic islet; assay: Cytoprotective activity in human pancreatic islet cells assessed as inhibition of serum starvation-induced cell death at 100 nM after 24 hrs by MTT assay relative to control; type: functional; in short: as §3
# [7] = system: Pancreatic islet; assay: Cytoprotective activity in human pancreatic islet cells assessed as inhibition of IFN-gamma/TNFalpha/IL1beta-induced cell death at 10 nM after 24 hrs by MTT assay relative to control; type: functional; in short: as §3
# [8] = system: Pancreatic islet; assay: Cytoprotective activity in human pancreatic islet cells assessed as inhibition of IFN-gamma/TNFalpha/IL1beta-induced cell death at 100 nM after 24 hrs by MTT assay relative to control; type: functional; in short: as §3
# [9] = system: HIT-T15; assay: Cytoprotective activity in hamster HIT-T15 cells assessed as inhibition of serum starvation-induced cell death after 24 hrs by MTT assay relative to control; type: functional, cell-based; conditions: Mesocricetus auratus; in short: as §2
# [10] = system: EPC; assay: Cytoprotective activity in human EPC assessed as decrease in H2O2-induced ROS production after 2 hrs by DCF-DA flow cytometry assay; type: functional
# In short: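 Human EPCs from peripheral blood mononuclear cells, cultured 21 days on collagen I in EGM-2. ROS measured by flow cytometry using DCF-DA (0.5 μM final) after 2 h of treatment. H₂O₂ 150 μM as positive control.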
# [11] = target: Ras-related C3 botulinum toxin substrate 1 (Homo sapiens) (UniProt P63000); assay: Inhibition of Rac1 activation
# [12] = system: EPC; assay: Cytoprotective activity in human EPC assessed as decrease in H2O2-induced senescence associated beta-galactosidase positive cells at 10 uM after 24 hrs; type: functional
# In short: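 EPCs given test peptides (1 μM or 10 μM) with or without H₂O₂ for 24 h. Cells then fixed in 2% paraformaldehyde for 3 min and stained 24 h at 37 °C with X-gal solution. SA-β-gal-positive cells counted out of 100 at 20× by three investigators.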
# [13] = system: HIT-T15; assay: Cytoprotective activity in hamster HIT-T15 cells assessed as inhibition of IFN-gamma/TNFalpha/IL1beta-induced cell death after 24 hrs by MTT assay relative to control; type: functional, cell-based; conditions: Mesocricetus auratus; in short: as §1
# [14] = system: HIT-T15; assay: Antiapoptotic activity in hamster HIT-T15 cells assessed as reduction in IFN-gamma/TNFalpha/IL1beta-induced apoptosis at 1 nM after 24 hrs by Hoechst staining relative to control; type: functional, cell-based; conditions: Mesocricetus auratus
# In short: (§4)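 HIT-T15 cells serum-starved 24 h, then 24 h in serum-free medium with IFN-γ 100 ng/mL, TNF-α 200 ng/mL, IL-1β 10 ng/mL plus peptide. Cells pooled with floating cells, formaldehyde-fixed, ethanol-stored, stained with 10 μg/mL Hoechst 33258. Condensed/fragmented nuclei counted, 500 nuclei in duplicate, n = 3. Reported as percent apoptotic cells.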
# [15] = system: HIT-T15; assay: Antiapoptotic activity in hamster HIT-T15 cells assessed as reduction in IFN-gamma/TNFalpha/IL1beta-induced apoptosis at 10 nM after 24 hrs by Hoechst staining relative to control; type: functional, cell-based; conditions: Mesocricetus auratus; in short: as §4
# [16] = system: HIT-T15; assay: Antiapoptotic activity in hamster HIT-T15 cells assessed as reduction in IFN-gamma/TNFalpha/IL1beta-induced apoptosis at 100 nM after 24 hrs by Hoechst staining relative to control; type: functional, cell-based; conditions: Mesocricetus auratus; in short: as §4
# [17] = system: Pancreatic islet; assay: Cytoprotective activity in human pancreatic islet cells assessed as inhibition of IFN-gamma/TNFalpha/IL1beta-induced cell death at 100 nM after 72 hrs by MTT assay relative to control; type: functional
# In short: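 Human donor islets (>70% purity, 25/well) held 72 h in serum-free medium with peptide, alone or with IFN-γ/TNF-α/IL-1β at 5 ng/mL each. Viability by MTT (1 mg/mL ~1 h, DMSO, 570 nm). Mean ± SE of ≥3 experiments in quadruplicate.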
# [18] = system: Pancreatic islet; assay: Cytoprotective activity in human pancreatic islet cells assessed as inhibition of serum starvation-induced cell death at 1 nM after 24 hrs by MTT assay relative to control; type: functional; in short: as §3
Compound,Activity [2],Activity [3],further results
CC(C)[C@H](NC(=O)[C@H](CCCNC(=N)N)NC(=O)[C@H](CCC(N)=O)NC(=O)[C@@H](N)Cc1cnc[nH]1)C(N)=O (H-HQRV-NH2),,,Activity [1]: Active
CC(C)[C@H](NC(=O)[C@H](CCCNC(=N)N)NC(=O)[C@H](CCC(N)=O)NC(=O)[C@H](Cc1cnc[nH]1)NC(=O)[C@H](CCC(=O)O)NC(=O)[C@@H]1CCCN1C(=O)[C@H](N)CO)C(=O)N[C@@H](CCC(N)=O)C(N)=O,inactive,inactive,
H-GSSFLSPEHQRVQQ-NH2,Active,Active,Activity [4]: Active; Activity [5]: inactive; Activity [6]: Active; Activity [7]: inactive; Activity [8]: Active
H-SPEHQAVQ-NH2,inactive,inactive,
H-SAEHQRVQ-NH2,Active,Active,
CC(C)[C@@H]1NC(=O)[C@H](CCCNC(=N)N)NC(=O)[C@H](CCC(N)=O)NC(=O)[C@H](Cc2cnc[nH]2)NC(=O)[C@H](CCC(=O)O)NC(=O)[C@@H]2CCCN2C(=O)[C@H](CO)NC(=O)[C@H](CCC(N)=O)NC1=O (cyclo(EHQRVQSP)),,,Activity [9]: Dose-dependent effect; Activity [10]: Active; inhibition [11]: Active; Activity [12]: Active; Activity [13]: Dose-dependent effect
CC(C)[C@@H](NC(=O)[C@H](N)CCC(N)=O)C(=O)N[C@H](CCCNC(=N)N)C(=O)N[C@H](CCC(N)=O)C(=O)N[C@H](Cc1cnc[nH]1)C(=O)N[C@H](CCC(=O)O)C(=O)N1CCC[C@@H]1C(=O)N[C@H](CO)C(N)=O,inactive,inactive,
CC(C)[C@H](NC(=O)[C@H](CCCNC(=N)N)NC(=O)[C@H](CCC(N)=O)NC(=O)[C@@H](Cc1cnc[nH]1)NC(=O)[C@H](CCC(=O)O)NC(=O)[C@@H]1CCCN1C(=O)[C@@H](N)CO)C(=O)N[C@@H](CCC(N)=O)C(N)=O,inactive,inactive,
N=C(N)NCCC[C@H](NC(=O)[C@H](CCC(N)=O)NC(=O)[C@@H](N)Cc1cnc[nH]1)C(N)=O (H-His-Gln-Arg-NH2),,inactive,
N=C(N)NCCC[C@H](NC(=O)[C@H](CCC(N)=O)NC(=O)[C@H](Cc1cnc[nH]1)NC(=O)[C@@H](N)CCC(=O)O)C(N)=O (H-EHQR-NH2),,inactive,
H-EHQRV-NH2,,,Activity [14]: inactive; Activity [1]: Active; Activity [15]: inactive; Activity [16]: Active
H-QQVRQHEPSLFSSG-OH,,inactive,Activity [6]: inactive; Activity [14]: inactive; Activity [15]: inactive; Activity [17]: inactive; Activity [16]: inactive; Activity [8]: inactive
H-SPEHARVQ-NH2,inactive,inactive,
H-GSSFL-NH2,inactive,inactive,Activity [4]: inactive; Activity [5]: inactive; Activity [6]: inactive; Activity [18]: inactive; Activity [7]: inactive; Activity [8]: inactive
CC(C)[C@H](NC(=O)[C@H](CCCNC(=N)N)NC(=O)[C@H](CCC(N)=O)NC(=O)[C@H](Cc1cnc[nH]1)NC(=O)[C@H](CCC(=O)O)NC(=O)[C@H]1CCCN1C(=O)[C@@H](N)CO)C(=O)N[C@@H](CCC(N)=O)C(N)=O,inactive,inactive,
CC(C)[C@H](NC(=O)[C@H](CCCNC(=N)N)NC(=O)[C@H](CCC(N)=O)NC(=O)[C@H](Cc1cnc[nH]1)NC(=O)[C@H](CCC(=O)O)NC(=O)[C@@H]1CCCN1C(=O)[C@@H](N)CO)C(=O)N[C@H](CCC(N)=O)C(N)=O,inactive,inactive,
H-ESKKPPAKLQPR-OH,inactive,inactive,Activity [4]: inactive; Activity [5]: inactive; Activity [6]: inactive; Activity [18]: inactive; Activity [7]: inactive; Activity [8]: inactive
CC(C)[C@@H](NC(=O)[C@H](CCCNC(=N)N)NC(=O)[C@H](CCC(N)=O)NC(=O)[C@H](Cc1cnc[nH]1)NC(=O)[C@H](CCC(=O)O)NC(=O)[C@@H]1CCCN1C(=O)[C@@H](N)CO)C(=O)N[C@@H](CCC(N)=O)C(N)=O,inactive,inactive,
H-SPEHQRVA-NH2,Active,Active,
H-GSSFLSPEHQRVQQRKES-NH2,Active,Active,Activity [4]: Active; Activity [5]: Active; Activity [6]: inactive; Activity [18]: Active; Activity [7]: Active; Activity [8]: inactive
CC(C)[C@H](NC(=O)[C@@H](CCCNC(=N)N)NC(=O)[C@H](CCC(N)=O)NC(=O)[C@H](Cc1cnc[nH]1)NC(=O)[C@H](CCC(=O)O)NC(=O)[C@@H]1CCCN1C(=O)[C@@H](N)CO)C(=O)N[C@@H](CCC(N)=O)C(N)=O,inactive,inactive,
CC(C)[C@H](NC(=O)[C@H](CCCNC(=N)N)NC(=O)[C@@H](CCC(N)=O)NC(=O)[C@H](Cc1cnc[nH]1)NC(=O)[C@H](CCC(=O)O)NC(=O)[C@@H]1CCCN1C(=O)[C@@H](N)CO)C(=O)N[C@@H](CCC(N)=O)C(N)=O,inactive,inactive,
CC(C)[C@@H](NC(=O)[C@@H](CCCNC(=N)N)NC(=O)[C@@H](CCC(N)=O)NC(=O)[C@@H](Cc1cnc[nH]1)NC(=O)[C@@H](CCC(=O)O)NC(=O)[C@H]1CCCN1C(=O)[C@H](N)CO)C(=O)N[C@H](CCC(N)=O)C(N)=O,inactive,inactive,
H-EHQRVQ-NH2,,Active,Activity [15]: Active; Activity [16]: Active
H-APEHQRVQ-NH2,Active,Active,
CC(C)[C@H](NC(=O)[C@H](CCCNC(=N)N)NC(=O)[C@H](CCC(N)=O)NC(=O)[C@H](Cc1cnc[nH]1)NC(=O)[C@@H](CCC(=O)O)NC(=O)[C@@H]1CCCN1C(=O)[C@@H](N)CO)C(=O)N[C@@H](CCC(N)=O)C(N)=O,inactive,inactive,
H-SPEAQRVQ-NH2,Active,Active,
H-SPEHQRAQ-NH2,Active,Active,
H-SPAHQRVQ-NH2,Active,Active,
